Test results as given in ChEMBL document CHEMBL1135980, “Novel angular benzophenazines: dual topoisomerase I and topoisomerase II inhibitors as potential anticancer agents” (J Med Chem, 2002).

Tests used:
[1] = Rf is the resistance factor and is the ratio of the IC50 on the resistant cell line over the IC50 on the parental COR-L23/P cell line; conditions: human
How it was run: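 Resistance factor computed as IC50 in COR-L23/R (MRP-overexpressing) divided by IC50 in COR-L23/P. Both IC50s come from a 5-6 day sulforhodamine B proliferation assay.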

NCI-H69 [2] = assay: Rf is the resistance factor and is the ratio of the IC50 on the resistant cell line over the IC50 on the parental H69/P cell line; format: functional, Homo sapiens
How it was run: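 Resistance factor computed as IC50 in H69/LX4 (Pgp-overexpressing) divided by IC50 in H69/P. Both IC50s come from a 5-6 day Alamar Blue proliferation assay.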

COR-L23 [3] = assay: Cytotoxicity measured using the COR-L23 parental (COR-L23/P) human non small cell lung carcinoma cell line; format: functional, cell-based
How it was run: (§1)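 COR-L23/P (parental) or COR-L23/R (MRP-overexpressing) human NSCLC cells; compound added, then 5-6 days incubation; proliferation read by sulforhodamine B staining.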

COR-L23 [4] = assay: Cytotoxicity measured with the drug resistant human non small cell lung carcinoma cell line COR-L23 (COR-L23/R) which over expresses multidrug resistance associated with protein(MRP); format: functional, cell-based; how it was run: as §1
NCI-H69 [5] = assay: Cytotoxicity measured using the drug resistant, P-glycoprotein (Pgp) expressing human small cell lung carcinoma cell line H69/LX4; format: functional, cell-based
How it was run: (§2)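 H69/P (parental) or H69/LX4 (P-glycoprotein-overexpressing) human SCLC cells; compound added, then 5-6 days incubation; proliferation read with Alamar Blue.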

NCI-H69 [6] = assay: Cytotoxicity measured using the H69 parental (H69/P) human small cell lung carcinoma cell line; format: functional, cell-based; how it was run: as §2
Mus musculus [7] = assay: pharmacokinetics in female BALB/c mice measured as AUC after 20 mg/kg iv administration; format: ADME, organism-based; parameters: dose 20 mg/kg, route intravenous; conditions: in vivo
How it was run: (§3)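 Female Balb/c mice dosed intravenously at 20 or 50 mg/kg. Blood taken by cardiac puncture under anaesthesia into heparinized syringes at times from 2 min to 24 h. Plasma prepared by centrifugation and drug measured by HPLC; plasma PK parameters derived.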

Mus musculus [8] = assay: pharmacokinetics in female BALB/c mice measured as AUC after 50 mg/kg iv administration; format: ADME, organism-based; parameters: dose 50 mg/kg, route intravenous; conditions: in vivo; how it was run: as §3
Mus musculus [9] = assay: pharmacokinetics in female BALB/c mice measured as AUC after 50 mg/kg Preoral administration; format: ADME, organism-based; parameters: dose 50 mg/kg; conditions: in vivo, po
How it was run: (§4)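 Female Balb/c mice given 50 mg/kg by oral gavage. Blood taken by cardiac puncture under anaesthesia into heparinized syringes at 2 min-24 h. Plasma analyzed by HPLC; plasma PK parameters derived, with oral bioavailability relative to iv dosing.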

[10] = pharmacokinetics in female BALB/c mice measured as Cl after 20 mg/kg iv administration; format: ADME, organism-based; parameters: dose 20 mg/kg, route intravenous; conditions: mouse, in vivo; how it was run: as §3
[11] = pharmacokinetics in female BALB/c mice measured as Cmax after 20 mg/kg iv administration; format: ADME, organism-based; parameters: dose 20 mg/kg, route intravenous; conditions: mouse, in vivo; how it was run: as §3
[12] = pharmacokinetics in female BALB/c mice measured as Cmax after 50 mg/kg iv administration; format: ADME, organism-based; parameters: dose 50 mg/kg, route intravenous; conditions: mouse, in vivo; how it was run: as §3
[13] = pharmacokinetics in female BALB/c mice measured as Cmax after 50 mg/kg Preoral administration; format: ADME, organism-based; parameters: route oral, dose 50 mg/kg; conditions: mouse, in vivo, po; how it was run: as §4
[14] = pharmacokinetics in female BALB/c mice measured as bioavailability (F) after 50 mg/kg peroral administration; format: ADME, organism-based; conditions: mouse, in vivo, po; how it was run: as §4
[15] = pharmacokinetics in female BALB/c mice measured as Cl after 50 mg/kg iv administration; format: ADME, organism-based; parameters: dose 50 mg/kg, route intravenous; conditions: mouse, in vivo; how it was run: as §3
[16] = pharmacokinetics in female BALB/c mice measured as Kel after 20 mg/kg iv administration; format: ADME, organism-based; parameters: dose 20 mg/kg, route intravenous; conditions: mouse, in vivo; how it was run: as §3
[17] = pharmacokinetics in female BALB/c mice measured as Kel after 50 mg/kg iv administration; format: ADME, organism-based; parameters: dose 50 mg/kg, route intravenous; conditions: mouse, in vivo; how it was run: as §3
[18] = pharmacokinetics in female BALB/c mice measured as Kel after 50 mg/kg Preoral administration; format: ADME, organism-based; parameters: dose 50 mg/kg; conditions: mouse, in vivo, po; how it was run: as §4
[19] = pharmacokinetics in female BALB/c mice measured as Vss after 20 mg/kg iv administration; format: ADME, organism-based; parameters: dose 20 mg/kg, route intravenous; conditions: mouse, in vivo, read-out: Vss; how it was run: as §3
[20] = pharmacokinetics in female BALB/c mice measured as Vss after 50 mg/kg iv administration; format: ADME, organism-based; parameters: dose 50 mg/kg, route intravenous; conditions: mouse, in vivo, read-out: Vss; how it was run: as §3

Compound | Rf [1] | Rf (NCI-H69 [2]) | IC50 (COR-L23 [3]) [nM] | IC50 (COR-L23 [4]) [nM] | IC50 (NCI-H69 [5]) [nM] | IC50 (NCI-H69 [6]) [nM] | further results
CN(C)CCNC(=O)c1cccc2nc3ccc4c([N+](=O)[O-])cccc4c3nc12 | 1.2 | 1.3 | 20 | 24 | 120 | 96 | 
CN(C)CCNC(=O)c1cccc2nc3ccc4ccccc4c3nc12 | 1.4 | 1.9 | 102 | 140 | 130 |  | 
COc1ccc2c(ccc3nc4cccc(C(=O)NCCN(C)C)c4nc32)c1 | 1.2 | 1.3 | 68 | 79 | 185 | 141 | 
CC[C@@]1(O)C(=O)OCc2c1cc1n(c2=O)Cc2cc3c(CN(C)C)c(O)ccc3nc2-1 [TOPOTECAN] |  | 3.9 | 13.2 | 20 | 62.9 |  | 
COc1cccc2c1C(=O)c1c(O)c3c(c(O)c1C2=O)C[C@@](O)(C(=O)CO)C[C@@H]3O[C@H]1C[C@H](N)[C@H](O)[C@H](C)O1 [DOXORUBICIN] |  | 142 | 20.1 | 319 | 3870 |  | 
COc1cccc2c1ccc1nc3cccc(C(=O)NCCN(C)C)c3nc12 | 1.4 | 1.4 | 14 | 20 | 49 |  | 
CN(C)CCNC(=O)c1cccc2nc3ccc4cc(O)ccc4c3nc12 | 1.4 | 1.8 | 67 | 96 | 193 | 109 | 
COc1cccc2c1ccc1nc3cccc(C(=O)N[C@H](C)CN(C)C)c3nc12 | 1.2 | 1.2 | 10.1 | 12.1 | 29 |  | AUC (Mus musculus [7]): 64 ug min m-1; AUC (Mus musculus [8]): 156 ug min m-1; AUC (Mus musculus [9]): 114 ug min m-1; clearance [10]: 6.3 mL/min; Cmax [11]: 800 ng/mL; Cmax [12]: 2900 ng/mL; Cmax [13]: 350 ng/mL; bioavailability [14]: 72%; clearance [15]: 6.4 mL/min; k el [16]: 7.33e-05 s⁻¹; k el [17]: 5e-05 s⁻¹; k el [18]: 3.33e-05 s⁻¹; Vd [19]: 1.3 L; Vd [20]: 1.9 L
CN(C)CCNC(=O)c1cccc2nc3ccc4c(O)cccc4c3nc12 | 1.1 | 1.4 | 15 | 17 | 48 | 35 | 
CN(C)CCNC(=O)c1cccc2nc3ccc4c(OCC(N)=O)cccc4c3nc12 |  | 3.7 |  |  | 328 | 89 | 
COc1cccc2c1ccc1nc3cccc(C(=O)NCCN(CCO)CCO)c3nc12 |  | 5.5 |  |  | 3380 | 614 | 
CN(C)CCNC(=O)c1cccc2nc3ccc4c(NS(C)(=O)=O)cccc4c3nc12 |  | 2.3 |  |  | 4990 | 2130 | 
COc1cccc2c1ccc1nc3cccc(C(=O)NC(CCO)CN(C)C)c3nc12 (stereo not drawn) |  | 1.1 |  |  | 28 | 26 | 
